CSN inh = inhibitors of human CSN-mediated cullin deneddylation; hit rate 0.38% among 360,000; Q92905; Purified CSN, SCF-Nedd8-OG deneddylation, fluorescence polarization; inhibition, % at 12.5 µM;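 active means pattern-corrected inhibition above about 35%, with an unprinted fluorescence ratio check between 0.5 and 1.5, limit read from the data, passing the limit was not always enough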;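 further: 0% = enzyme with substrate and 100% = substrate without enzyme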
Target sequence (Q92905 whole entry, looked up, one chain of several): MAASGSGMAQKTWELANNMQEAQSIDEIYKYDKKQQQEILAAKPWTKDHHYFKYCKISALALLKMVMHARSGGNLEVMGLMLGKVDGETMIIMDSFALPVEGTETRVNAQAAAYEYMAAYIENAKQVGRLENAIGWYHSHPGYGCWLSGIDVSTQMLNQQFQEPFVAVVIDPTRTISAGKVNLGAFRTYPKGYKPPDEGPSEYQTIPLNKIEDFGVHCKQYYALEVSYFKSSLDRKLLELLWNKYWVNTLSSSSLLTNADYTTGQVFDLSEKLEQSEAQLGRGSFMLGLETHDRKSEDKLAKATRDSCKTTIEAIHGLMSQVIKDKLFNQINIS
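assay system = purified human Csn5 enzyme expressed in HEK293T cells | amount = 0.24 nM enzyme | buffer or medium = Tris/NaCl/DTT buffer, pH 7.5 | reagent = 10 nM SCFSkp2-Nedd8OG | compound = one concentration, 12.5 µM, 0.25% DMSO | times = 90 min reaction at room temperature | signal = FP | read-out basis = % inhibition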
Rpn11 inh = Rpn11 (human) deubiquitinase inhibition | O00487 | human 26S proteasome, Ub4-pepOG fluorescence polarization; 20S core pre-blocked with epoxomicin | inhibition, % at 20 µM | hit rate 0.59% among 360,000;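 active means inhibition at 20 µM, scaled to each plate's controls, above about 33%, limit read from the data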
Target sequence (O00487 whole entry, looked up): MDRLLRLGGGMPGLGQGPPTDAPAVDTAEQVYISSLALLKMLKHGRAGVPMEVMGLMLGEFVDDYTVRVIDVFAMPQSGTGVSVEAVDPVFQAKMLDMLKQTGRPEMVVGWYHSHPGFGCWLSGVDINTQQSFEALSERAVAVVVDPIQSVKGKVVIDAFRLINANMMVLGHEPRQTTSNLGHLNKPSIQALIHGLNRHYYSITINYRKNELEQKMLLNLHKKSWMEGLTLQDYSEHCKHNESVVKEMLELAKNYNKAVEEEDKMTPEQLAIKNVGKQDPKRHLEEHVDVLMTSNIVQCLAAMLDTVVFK
HNF4A DNA FP = change in binding of human HNF4 alpha to DNA; HNF4a-FITC DNA binding, fluorescence polarization, 1 h; activity change, % at 10 µM; hit rate 0.3% among 360,000; AID 1224865; in the data active means activity change above about 30%, passing the limit was not always enough
TPT1 inhibitor = blocks Candida albicans tRNA 2'-phosphotransferase | recombinant caTPT1, FP RNA substrate dephosphorylation | inhibition, % at 5 µM | hit rate 0.81% among 300,000 | AID 1962;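 active means inhibition above the mean of all tested compounds plus 3 SD, set per screening campaign, cut at about 24% in these data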;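 further: plate controls were DMSO alone for no effect and ferristatin control at 100 nM for full effect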
Myeloid diff MLP = promotes myeloid progenitor differentiation | ER-HoxA9 myeloid progenitors, lysozyme-GFP differentiation, flow cytometry | calls only at 10 µM | hit rate 1% among 360,000 | AID 624256;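 active means normalized GFP-positive differentiation at or above the plate's own cutoff, the solvent-only control mean plus 3 SD; inconclusive means no clear call, values can overlap the other calls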;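 further: cells exposed to compound for four days before flow analysis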
TPT1 inh confirm = confirmation of Candida albicans TPT1 inhibitors; AID 2149; recombinant caTPT1, fluorescence polarization, RNase T1 coupled; shares compounds with TPT1 inhibitor; inhibition, % at 5 µM; hit rate 74% among 2,400;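 active means inhibition above the primary screen limit, the mean inhibition of all tested compounds plus 3 SD, cut at about 25% in these data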
RNase T1 counter = blocks Aspergillus oryzae RNase T1, a TPT1 counter-screen. shares compounds with TPT1 inhibitor. RNase T1 cleavage, fluorescence polarization, 1536-well. inhibition, % at 5 µM. hit rate 83% among 2,400;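 active means inhibition above the solvent-only control well mean plus 3 SD, limit set per screening run, cut at about 23% in these data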;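 further: plate controls were DMSO wells with enzyme for no effect and wells without RNase T1 for full effect; inhibitors block cleavage so intact labeled substrate keeps polarization high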
The depositor's hits bear a star; i = inactive; ? = inconclusive; / = no result given; + = active, no number. Shown are actives, neighbours in structure and some others; about 2.3% of the full set was active somewhere.

SMILES	CSN inh	Rpn11 inh	HNF4A DNA FP	TPT1 inhibitor	Myeloid diff MLP	TPT1 inh confirm	RNase T1 counter
N#Cc1cnc(SCCc2ccccc2)nc1N	7	33	17	39*	i	32*	42*
COC(=O)C1=COC(OC2OC(CO)C(O)C(O)C2O)C2C(C)CC(=O)C12 (stereo unspecified)	7	-17	-9	/	i	/	/
N#C/C(=C\c1ccc([N+](=O)[O-])o1)C(=O)Nc1ccc(F)cc1	23	/	15	39*	?	42*	55*
Cc1cccc(N=Nc2c(C)c(C#N)c(O)[nH]c2=O)c1	28	/	4	24	i	/	/
COc1ccc(Cn2nnnc2C(c2cccs2)N2CCN(c3ccccc3)CC2)cc1 (stereo unspecified)	-3	-4	-1	0	i	/	/
CCCCNC(=O)c1[nH]c(C2CCNCC2)nc1-c1cccc(C(F)(F)F)c1	4	/	3	/	i	/	/
CC(=O)N1C(=O)C(=C2C=C(C)OC(C)=C2)c2ccccc21	31	/	138	27*	i	72*	55*
O=C1/C(=C/Nc2ccc3c(c2)OCO3)CCc2ccccc21	13	33	49*	83*	i	57*	74*
Cc1cc(/C=C2/C(=N)N3C(c4ccccc4)=CSC3=NC2=O)c(C)n1-c1ccccc1	15	31	11	24*	i	18	27*
CCOC(=O)c1c(-c2ccc(OC)cc2)csc1/N=C/C1=C(O)CCCC1=O	11	31	4	139*	i	33*	50*
COc1ccc(NC(=O)COc2ccc(/C=N/NC(=O)c3cccnc3)cc2OC)cc1	-1	-8	3	0	i	/	/
Cc1cc(Br)ccc1NC(=O)CN(C)C(=O)C1CCN(C(=O)c2ccc(Cl)cc2)CC1	3	1	-3	/	i	/	/
CCOC(=O)C(CC)c1cc2n(c(=O)c1C#N)CCC21OCCO1 (stereo unspecified)	-1	-2	4	/	i	/	/
OC[C@@H]1CN(Cc2ccc3c(c2)OCO3)C[C@H](n2cnc3c(NCc4ccncc4)ncnc32)O1	-4	0	6	/	i	/	/
CCc1nc2ccc(C(=O)NCCc3c[nH]c4ccccc34)cn2c1N(C)Cc1ccc(N(C)C)cc1	5	8	2	/	i	/	/
COCCCNC(=O)/C(C#N)=C1\N=C(NC(=O)c2cccs2)c2ccccc21	12	19	19	31*	i	10	15
CS(=O)(=O)N(CC(=O)N1CCC(C(N)=O)CC1)c1cc(C(F)(F)F)ccc1Cl	4	4	1	0	i	/	/
COc1cc(/C=C2\COC/C(=C\c3ccc(O)c(OC)c3)C2=O)ccc1O	9	15	0	6	?	/	/
CC(C)CSC1=NSC2=NC(=O)/C(=C\c3coc4ccccc4c3=O)C(=N)N12	-75	-34	2	43*	i	10	26*
CCOc1ccccc1C1C(C#N)=C(N)SC(N)=C1C#N	42	/	104	82*	+	56*	67*
Cn1cccc1/C=C1\SC(=S)N(NC(=O)c2ccc(F)cc2)C1=O	54*	/	91*	97*	i	111*	118*
O=C(NC(c1ccccc1)c1ccsc1)C1CCN(CCOc2ccc(Cl)cc2Cl)CC1 (stereo unspecified)	-1	-1	2	/	i	/	/
COC(=O)[C@@H]1C[C@@H]2CC[C@@H](O)C[C@@H]2N1Cc1ccccc1OS(=O)(=O)c1ccc(C)cc1	9	21	26	34*	i	37*	48*
CC(=O)Nc1ccc(NC(=O)CSCCc2ccccn2)cc1	4	-1	2	1	i	/	/
CCOc1ccc(N2C(=O)CNC2=S)cc1	-3	-1	-1	-1	i	/	/
SMILES	CSN inh	Rpn11 inh	HNF4A DNA FP	TPT1 inhibitor	Myeloid diff MLP	TPT1 inh confirm	RNase T1 counter
COc1ccc(Cn2cc(CN(C)C3CN(Cc4cn(Cc5ccc(OC)cc5)nn4)S(=O)(=O)C3)nn2)cc1 (stereo unspecified)	2	/	9	/	i	/	/
CCCCCC(O)CCC(=O)NNC1=CC(=O)CC(C)(C)C1 (stereo unspecified)	-9	-4	4	69*	i	9	11
COc1ccc(/C=N/Nc2ncnc3c2[nH]c2ccccc23)c(OC)c1OC	1	-9	1	2	i	/	/
Cc1ccc(N2CCN(C(=O)c3cccc([N+](=O)[O-])c3)CC2)cc1Cl	-15	-4	3	-1	i	/	/
COc1ccc(/C=C(\C#N)C(=O)C(C)(C)n2cncn2)cc1	1	12	5	33*	i	3	4
COc1ccc(-c2cc(C(=O)OCc3ccccn3)c3ccccc3n2)cc1	-6	-6	-1	2	i	/	/
CCOc1ccc(-c2nc(C#N)c(N3CCN(C)CC3)o2)cc1	-2	-2	2	76*	i	5	5
COc1cc(-c2cc(NC(C)=O)c3ncc(-c4ccc(C(C)=O)cc4)n3c2)cc(OC)c1OC	6	8	4	/	i	/	/
COc1ccc(-c2ccc3c(N)c(C(=O)c4cccc(OC)c4)sc3n2)cc1	4	16	13	63*	i	63*	74*
CC(=O)c1cccc(NC(=O)CNC(=O)c2sc3ccccc3c2Cl)c1	5	30	15	29*	i	45*	57*
CC(C)=C(C#N)c1nc2ccccc2s1	-4	6	-1	25*	i	8	9
COC(=O)CCCn1cc(CN(C)C2CN(Cc3cn(CCCC(=O)OC)nn3)S(=O)(=O)C2)nn1 (stereo unspecified)	-4	/	3	/	i	/	/
CCOC(=O)c1sc2cc([N+](=O)[O-])cc(SCC(C)C)c2c1N	20	/	25	32*	+	35*	46*
COc1ccc(N2CCc3c(C)nc4c(OC)cc(OC)cc4c32)cc1	1	-7	3	-1	i	/	/
CC(=O)N1CCc2c(sc(NC(=O)c3cccc(N4C(=O)CCC4=O)c3)c2C(N)=O)C1	25	34	34	33*	i	41*	56*
Cc1ccc(-n2nc3c(N4CCC(C(=O)NCCc5ccccc5C)CC4)nnc(C)c3c2C)cc1	13	22	11	9	?	/	/
CCN1CCN(c2c(/C=C3\SC(=S)N(Cc4ccco4)C3=O)c(C)c(C#N)c(=O)n2C)CC1	141	/	137	161*	i	181*	172*
O=c1[nH]ncc2c3ccccc3n(Cc3cccc(Cl)c3)c12	22	/	63*	69*	i	157*	137*
O=C(COc1ccccc1F)N1N=C(c2cccs2)CC1c1ccco1 (stereo unspecified)	6	-1	1	/	i	/	/
O=C(c1ccc(Cl)c(Cl)c1)N1CCN(c2ccccn2)CC1	0	0	0	/	i	/	/
Cc1cccc(N(Cc2ccccc2)C(=O)c2cc(S(=O)(=O)N3CCOCC3)ccc2Cl)c1	0	0	-2	0	i	/	/

Compound activity: PubChem BioAssay, several laboratories
